# Experimental data taken from ChEMBL document CHEMBL4043093, “2-Oxo-3, 4-dihydropyrimido[4, 5-d]pyrimidinyl derivatives as new irreversible pan fibroblast growth factor receptor (FGFR) inhibitors” (Eur J Med Chem, 2017).
# Assays:
# [1] = test system: Phosphatidylinositol 4,5-bisphosphate 3-kinase catalytic subunit alpha isoform (Homo sapiens), P42336 [E545K]; experiment: Inhibition of human partial length PIK3CA E545K mutant (R108 to N1068 residues) expressed in HEK293 cells assessed as residual activity at 1000 nM after 30 mins by Kinomescan method relative to control; type: cell-based
# Procedure, shortened: (§1)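 KINOMEscan binding panel of 456 kinases, with the test compound at a single concentration of 1 µM. Read-out is Percent Control.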
# [2] = molecular target: Myosin-IIIa (Homo sapiens) (UniProt Q8NEV4); experiment: Inhibition of wild-type human partial length MYO3A (M1 to K338 residues) expressed in Escherichia coli BL21 assessed as residual activity at 1000 nM after 30 mins by Kinomescan method relative to control
# [3] = molecular target: Dual specificity protein kinase CLK4 (Homo sapiens) (UniProt Q9HAZ1); experiment: Inhibition of wild-type human partial length CLK4 (R135 to K481 residues) expressed in Escherichia coli BL21 assessed as residual activity at 1000 nM after 30 mins by Kinomescan method relative to control
# [4] = molecular target: cAMP-dependent protein kinase catalytic subunit PRKX (Homo sapiens) (UniProt P51817); experiment: Inhibition of wild-type human partial length PRKX (M1 to F358 residues) expressed in Escherichia coli BL21 assessed as residual activity at 1000 nM after 30 mins by Kinomescan method relative to control
# [5] = molecular target: Myosin light chain kinase (Homo sapiens) (UniProt Q32MK0); experiment: Inhibition of wild-type human partial length MLCK (D488 to K800 residues) expressed in Escherichia coli BL21 assessed as residual activity at 1000 nM after 30 mins by Kinomescan method relative to control
# [6] = molecular target: Serine/threonine-protein kinase MRCK alpha (Homo sapiens) (UniProt Q5VT25); experiment: Inhibition of wild-type human partial length MRCKA (L57 to V418 residues) expressed in Escherichia coli BL21 assessed as residual activity at 1000 nM after 30 mins by Kinomescan method relative to control
# [7] = molecular target: SRSF protein kinase 1 (Homo sapiens) (UniProt Q96SB4); experiment: Inhibition of wild-type human full length SRPK1 (M1 to S655 residues) expressed in Escherichia coli BL21 assessed as residual activity at 1000 nM after 30 mins by Kinomescan method relative to control
# [8] = molecular target: Insulin receptor-related protein (Homo sapiens) (UniProt P14616); experiment: Inhibition of wild-type human partial length INSRR (R950 to E1278 residues) expressed in Escherichia coli BL21 assessed as residual activity at 1000 nM after 30 mins by Kinomescan method relative to control
# [9] = molecular target: Serine/threonine-protein kinase ULK3 (Homo sapiens) (UniProt Q6PHR2); experiment: Inhibition of wild-type human partial length ULK3 (M1 to Q290 residues) expressed in HEK293 cells assessed as residual activity at 1000 nM after 30 mins by Kinomescan method relative to control; type: cell-based
# [10] = molecular target: Tyrosine-protein kinase ABL1 (Homo sapiens) (UniProt P00519); experiment: Inhibition of wild-type human non-phosphorylated ABL1 (S229 to K512 residues) expressed in HEK293 cells assessed as residual activity at 1000 nM after 30 mins by Kinomescan method relative to control; type: cell-based
# [11] = molecular target: Epithelial discoidin domain-containing receptor 1 (Homo sapiens) (UniProt Q08345); experiment: Inhibition of wild-type human partial length DDR1 (R565 to V876 residues) expressed in Escherichia coli BL21 assessed as residual activity at 1000 nM after 30 mins by Kinomescan method relative to control
# [12] = test system: Epidermal growth factor receptor (Homo sapiens), P00533 [UNDEFINED MUTATION]; experiment: Inhibition of human partial length EGFR S752-I759del mutant expressed in Escherichia coli BL21 assessed as residual activity at 1000 nM after 30 mins by Kinomescan method relative to control; procedure, shortened: as §1
# [13] = molecular target: Calcium/calmodulin-dependent protein kinase type II subunit beta (Homo sapiens) (UniProt Q13554); experiment: Inhibition of wild-type human partial length CAMK2B (M1 to Q380 residues) expressed in Escherichia coli BL21 assessed as residual activity at 1000 nM after 30 mins by Kinomescan method relative to control
# [14] = molecular target: Serine/threonine-protein kinase STK11 (Homo sapiens) (UniProt Q15831); experiment: Inhibition of wild-type human full length LKB1 (M1 to Q433 residues) expressed in Escherichia coli BL21 assessed as residual activity at 1000 nM after 30 mins by Kinomescan method relative to control
# Procedure, shortened: (§2)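 Single-concentration screen at 1 µM across a 456-kinase KINOMEscan panel. The read-out is Percent Control for each kinase.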
# [15] = molecular target: Serine/threonine-protein kinase MAK (Homo sapiens) (UniProt P20794); experiment: Inhibition of wild-type human partial length MAK (M1 to P314 residues) expressed in Escherichia coli BL21 assessed as residual activity at 1000 nM after 30 mins by Kinomescan method relative to control
# [16] = molecular target: Tyrosine-protein kinase JAK1 (Homo sapiens) (UniProt P23458); experiment: Inhibition of wild-type human partial length JAK1 JH2 pseudokinase domain (R537 to D855 residues) expressed in HEK293 cells assessed as residual activity at 1000 nM after 30 mins by Kinomescan method relative to control; type: cell-based
# [17] = test system: Hepatocyte growth factor receptor (Homo sapiens), P08581 [M1250T]; experiment: Inhibition of human partial length MET M1250T mutant (D1010 to S1367 residues) expressed in Escherichia coli BL21 assessed as residual activity at 1000 nM after 30 mins by Kinomescan method relative to control; procedure, shortened: as §1
# [18] = test system: Receptor-type tyrosine-protein kinase FLT3 (Homo sapiens), P36888 [D835Y]; experiment: Inhibition of human partial length FLT3 D835Y mutant (Q580 to Y969 residues) expressed in Escherichia coli BL21 assessed as residual activity at 1000 nM after 30 mins by Kinomescan method relative to control; procedure, shortened: as §1
# [19] = molecular target: Mitogen-activated protein kinase 7 (Homo sapiens) (UniProt Q13164); experiment: Inhibition of wild-type human partial length ERK5 (M1 to A409 residues) expressed in Escherichia coli BL21 assessed as residual activity at 1000 nM after 30 mins by Kinomescan method relative to control
# [20] = test system: Proto-oncogene tyrosine-protein kinase receptor Ret (Homo sapiens), P07949 [V804M]; experiment: Inhibition of human partial length RET V804M mutant (E713 to D1014 residues) expressed in Escherichia coli BL21 assessed as residual activity at 1000 nM after 30 mins by Kinomescan method relative to control
# Procedure, shortened: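 Single-point screen at a fixed 1 µM, run within a 456-kinase DiscoveRx KINOMEscan panel. Each kinase's read-out is Percent Control, i.e. signal relative to a control without compound. Hits were scored by a Percent Control < 35 cut-off, and an S(35) selectivity score was calculated across the non-mutant kinases.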
# [21] = molecular target: Beta-adrenergic receptor kinase 1 (Homo sapiens) (UniProt P25098); experiment: Inhibition of wild-type human full length GRK2 (M1 to L689 residues) expressed in HEK293 cells assessed as residual activity at 1000 nM after 30 mins by Kinomescan method relative to control; type: cell-based; procedure, shortened: as §2
# Sequence of Dual specificity protein kinase CLK4 (Homo sapiens) (Q9HAZ1 whole entry, looked up, the tested form may be a part): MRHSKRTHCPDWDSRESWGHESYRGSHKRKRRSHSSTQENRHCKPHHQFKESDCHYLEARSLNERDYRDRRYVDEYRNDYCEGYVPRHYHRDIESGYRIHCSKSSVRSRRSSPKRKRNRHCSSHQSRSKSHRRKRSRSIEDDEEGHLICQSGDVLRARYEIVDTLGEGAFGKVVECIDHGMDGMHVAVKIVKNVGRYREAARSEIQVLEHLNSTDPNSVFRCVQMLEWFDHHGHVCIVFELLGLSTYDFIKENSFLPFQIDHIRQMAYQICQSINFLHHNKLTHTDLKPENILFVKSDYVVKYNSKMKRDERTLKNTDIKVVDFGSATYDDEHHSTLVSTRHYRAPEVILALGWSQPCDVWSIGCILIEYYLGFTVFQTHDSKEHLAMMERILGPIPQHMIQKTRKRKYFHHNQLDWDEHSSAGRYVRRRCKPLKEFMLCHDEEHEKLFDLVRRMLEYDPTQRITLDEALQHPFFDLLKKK
# Sequence of Epithelial discoidin domain-containing receptor 1 (Homo sapiens) (Q08345 whole entry, the tested form may be a part): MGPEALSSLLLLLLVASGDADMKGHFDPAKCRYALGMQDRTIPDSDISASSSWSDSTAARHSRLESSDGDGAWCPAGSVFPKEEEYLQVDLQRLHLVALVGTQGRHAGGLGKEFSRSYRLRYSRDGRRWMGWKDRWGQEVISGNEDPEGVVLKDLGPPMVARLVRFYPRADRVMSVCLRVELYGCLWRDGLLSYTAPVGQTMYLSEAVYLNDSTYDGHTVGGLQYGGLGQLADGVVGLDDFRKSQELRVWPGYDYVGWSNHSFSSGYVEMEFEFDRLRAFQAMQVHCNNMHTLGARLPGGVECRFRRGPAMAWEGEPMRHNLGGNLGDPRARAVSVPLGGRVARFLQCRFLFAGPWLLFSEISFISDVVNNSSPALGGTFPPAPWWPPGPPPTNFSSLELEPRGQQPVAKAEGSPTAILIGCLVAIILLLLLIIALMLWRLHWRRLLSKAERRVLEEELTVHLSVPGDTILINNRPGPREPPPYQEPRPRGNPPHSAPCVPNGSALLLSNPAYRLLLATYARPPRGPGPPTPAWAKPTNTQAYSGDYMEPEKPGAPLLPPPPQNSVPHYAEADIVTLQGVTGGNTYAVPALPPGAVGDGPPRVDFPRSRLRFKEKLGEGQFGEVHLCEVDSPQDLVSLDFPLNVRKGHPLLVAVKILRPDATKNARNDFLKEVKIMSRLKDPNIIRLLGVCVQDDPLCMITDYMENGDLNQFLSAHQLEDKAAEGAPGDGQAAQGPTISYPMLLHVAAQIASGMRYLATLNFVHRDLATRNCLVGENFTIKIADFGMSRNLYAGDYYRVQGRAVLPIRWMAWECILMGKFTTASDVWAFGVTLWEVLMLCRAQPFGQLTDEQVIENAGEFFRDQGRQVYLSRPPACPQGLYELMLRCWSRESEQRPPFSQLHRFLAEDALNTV
# Sequence of Myosin-IIIa (Homo sapiens) (Q8NEV4 whole entry, the tested form may be a part): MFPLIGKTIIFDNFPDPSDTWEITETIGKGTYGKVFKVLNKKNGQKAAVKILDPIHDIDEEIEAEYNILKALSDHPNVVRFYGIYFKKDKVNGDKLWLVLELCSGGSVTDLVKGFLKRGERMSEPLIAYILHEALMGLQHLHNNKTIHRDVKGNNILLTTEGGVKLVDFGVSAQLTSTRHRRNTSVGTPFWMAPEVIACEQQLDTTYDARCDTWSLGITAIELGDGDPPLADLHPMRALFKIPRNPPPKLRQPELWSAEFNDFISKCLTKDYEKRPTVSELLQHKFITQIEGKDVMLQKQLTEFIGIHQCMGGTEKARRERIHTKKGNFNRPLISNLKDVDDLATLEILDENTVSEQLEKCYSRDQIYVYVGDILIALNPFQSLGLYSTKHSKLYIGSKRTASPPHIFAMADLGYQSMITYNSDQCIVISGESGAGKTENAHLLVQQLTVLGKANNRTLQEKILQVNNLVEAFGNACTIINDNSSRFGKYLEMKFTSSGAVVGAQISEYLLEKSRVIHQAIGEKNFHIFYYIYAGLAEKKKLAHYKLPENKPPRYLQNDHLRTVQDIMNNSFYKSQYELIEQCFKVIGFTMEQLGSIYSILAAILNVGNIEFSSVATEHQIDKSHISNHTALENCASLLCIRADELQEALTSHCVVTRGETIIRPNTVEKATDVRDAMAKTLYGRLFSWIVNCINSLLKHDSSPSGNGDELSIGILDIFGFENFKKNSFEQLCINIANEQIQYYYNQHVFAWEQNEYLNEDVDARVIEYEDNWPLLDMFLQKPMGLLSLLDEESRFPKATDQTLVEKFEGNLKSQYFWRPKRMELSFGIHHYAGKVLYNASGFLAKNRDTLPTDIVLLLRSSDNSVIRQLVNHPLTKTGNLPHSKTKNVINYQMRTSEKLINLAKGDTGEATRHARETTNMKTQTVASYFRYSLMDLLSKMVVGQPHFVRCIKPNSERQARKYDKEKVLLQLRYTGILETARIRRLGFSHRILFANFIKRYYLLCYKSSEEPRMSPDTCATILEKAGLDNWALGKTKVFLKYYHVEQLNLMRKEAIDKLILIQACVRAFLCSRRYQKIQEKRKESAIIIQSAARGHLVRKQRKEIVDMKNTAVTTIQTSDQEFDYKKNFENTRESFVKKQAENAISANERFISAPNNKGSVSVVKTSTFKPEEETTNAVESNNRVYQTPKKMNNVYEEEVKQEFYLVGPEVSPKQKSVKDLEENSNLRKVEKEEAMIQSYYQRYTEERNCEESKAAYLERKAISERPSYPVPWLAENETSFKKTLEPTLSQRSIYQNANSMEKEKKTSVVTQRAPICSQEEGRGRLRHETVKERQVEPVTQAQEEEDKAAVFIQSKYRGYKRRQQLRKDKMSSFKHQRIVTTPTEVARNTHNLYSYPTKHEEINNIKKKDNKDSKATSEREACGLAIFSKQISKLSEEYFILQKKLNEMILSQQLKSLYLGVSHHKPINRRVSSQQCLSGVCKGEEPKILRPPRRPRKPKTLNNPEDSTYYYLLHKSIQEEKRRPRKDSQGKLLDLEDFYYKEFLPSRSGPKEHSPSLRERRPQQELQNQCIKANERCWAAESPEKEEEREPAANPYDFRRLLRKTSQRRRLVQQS
# Sequence of cAMP-dependent protein kinase catalytic subunit PRKX (Homo sapiens) (P51817 whole entry, the tested form may be a part): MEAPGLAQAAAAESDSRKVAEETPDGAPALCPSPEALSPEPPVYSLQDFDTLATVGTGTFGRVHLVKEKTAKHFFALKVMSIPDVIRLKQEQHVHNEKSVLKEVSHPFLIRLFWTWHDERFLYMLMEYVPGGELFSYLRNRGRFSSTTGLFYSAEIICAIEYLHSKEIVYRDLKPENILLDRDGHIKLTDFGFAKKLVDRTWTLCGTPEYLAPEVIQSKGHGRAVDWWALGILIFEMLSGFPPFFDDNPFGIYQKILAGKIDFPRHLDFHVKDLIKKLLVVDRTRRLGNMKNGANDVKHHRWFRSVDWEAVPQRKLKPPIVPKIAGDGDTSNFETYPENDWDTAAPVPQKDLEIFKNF
# Sequence of Serine/threonine-protein kinase MAK (Homo sapiens) (P20794 whole entry, the tested form may be a part): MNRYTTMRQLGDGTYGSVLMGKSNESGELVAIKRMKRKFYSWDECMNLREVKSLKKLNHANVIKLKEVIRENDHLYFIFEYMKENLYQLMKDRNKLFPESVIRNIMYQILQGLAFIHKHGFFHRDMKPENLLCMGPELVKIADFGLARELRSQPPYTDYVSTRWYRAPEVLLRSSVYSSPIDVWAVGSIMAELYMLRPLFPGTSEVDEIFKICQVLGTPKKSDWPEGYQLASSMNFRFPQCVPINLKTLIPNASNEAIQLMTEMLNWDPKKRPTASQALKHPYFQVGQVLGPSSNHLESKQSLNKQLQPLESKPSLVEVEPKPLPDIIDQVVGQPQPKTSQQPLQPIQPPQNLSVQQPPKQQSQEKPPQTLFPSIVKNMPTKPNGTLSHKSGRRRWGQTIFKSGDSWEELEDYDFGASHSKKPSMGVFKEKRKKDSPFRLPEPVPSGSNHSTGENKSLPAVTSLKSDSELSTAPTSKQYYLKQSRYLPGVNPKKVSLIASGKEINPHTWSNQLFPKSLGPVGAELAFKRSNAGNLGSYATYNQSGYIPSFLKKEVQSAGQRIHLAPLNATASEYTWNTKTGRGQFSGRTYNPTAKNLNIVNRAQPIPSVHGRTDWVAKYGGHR
# Sequence of SRSF protein kinase 1 (Homo sapiens) (Q96SB4 whole entry, the tested form may be a part): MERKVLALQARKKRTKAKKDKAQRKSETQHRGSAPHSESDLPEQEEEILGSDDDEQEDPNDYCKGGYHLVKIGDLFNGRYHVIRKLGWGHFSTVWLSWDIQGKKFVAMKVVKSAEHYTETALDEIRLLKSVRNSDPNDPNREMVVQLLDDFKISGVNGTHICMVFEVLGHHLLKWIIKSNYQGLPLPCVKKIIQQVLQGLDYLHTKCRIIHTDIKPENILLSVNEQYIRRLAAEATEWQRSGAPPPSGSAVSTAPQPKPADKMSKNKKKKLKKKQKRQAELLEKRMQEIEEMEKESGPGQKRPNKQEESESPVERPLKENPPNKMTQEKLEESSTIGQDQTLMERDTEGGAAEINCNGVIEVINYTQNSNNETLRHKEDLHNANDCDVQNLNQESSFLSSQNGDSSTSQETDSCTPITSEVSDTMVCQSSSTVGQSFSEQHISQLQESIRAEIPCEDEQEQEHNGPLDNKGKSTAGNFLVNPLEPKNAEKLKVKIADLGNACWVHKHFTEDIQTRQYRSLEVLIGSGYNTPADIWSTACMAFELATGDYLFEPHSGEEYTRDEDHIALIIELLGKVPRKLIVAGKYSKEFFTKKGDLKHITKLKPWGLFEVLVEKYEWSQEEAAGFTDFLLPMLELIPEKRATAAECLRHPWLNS
smiles,measurement,setting,value
COc1cc(OC)c(Cl)c(N2Cc3cnc(Nc4ccc(F)cc4)nc3N(C3CCN(C(=O)/C=C/CN(C)C)CC3)C2=O)c1Cl,Activity,[1],99%
same,Activity,[2],96%
same,Activity,[3],93%
same,Activity,[4],100%
same,Activity,[5],99%
same,Activity,[6],98%
same,Activity,[7],80%
same,Activity,[8],52%
same,Activity,[9],99%
same,Activity,[10],32%
same,Activity,[11],7%
same,Activity,[12],71%
same,Activity,[13],100%
same,Activity,[14],100%
same,Activity,[15],100%
same,Activity,[16],97%
same,Activity,[17],100%
same,Activity,[18],83%
same,Activity,[19],49%
same,Activity,[20],52%
same,Activity,[21],87%
